These results are taken from PMC9291769 (Chemmedchem, 2021).

For one data set, the target named is IDO1 (Homo sapiens, UniProt P14902). As to the kind of experiment: Cellular IDO1 inhibition. Type of data set: cell-based. Conditions: A375 cell line, IFN-γ, 48 h; for IDO cellular assay inhibition [%] @ 10 μM±SD: L-Kyn by HPLC. The method in brief: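 A375 cells (0.5×10^5/well) were grown overnight, then given test compound (serial dilutions 0.01–30 µM, or single 10 µM) with human IFN-γ (500 U/mL final) and 0.1% DMSO for 48 h. Medium was deproteinized with 20% CCl₃COOH. L-Kyn was quantified by C18 HPLC at 330 nm against a calibration curve; % inhibition was taken versus basal levels. IC50s came from concentration-response curves, ≥3 experiments in triplicate.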
IDO1, sequence (P14902 whole entry): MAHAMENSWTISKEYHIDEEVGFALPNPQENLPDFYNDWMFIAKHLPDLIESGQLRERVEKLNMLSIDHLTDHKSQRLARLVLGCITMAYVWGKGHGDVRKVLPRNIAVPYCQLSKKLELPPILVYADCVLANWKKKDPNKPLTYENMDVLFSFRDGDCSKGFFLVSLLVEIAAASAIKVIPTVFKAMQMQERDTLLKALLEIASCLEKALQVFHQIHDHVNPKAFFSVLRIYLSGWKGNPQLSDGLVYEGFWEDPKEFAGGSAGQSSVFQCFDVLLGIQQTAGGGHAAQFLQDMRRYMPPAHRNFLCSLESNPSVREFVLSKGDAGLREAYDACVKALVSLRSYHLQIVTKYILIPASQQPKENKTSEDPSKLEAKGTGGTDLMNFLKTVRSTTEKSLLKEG

For another data set, the system named is A375 cells. As to the kind of experiment: MTT cell viability assay. Type of data set: cell-based, human. Conditions: 48 h. The method in brief: (§1)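 A375 cells were kept in high-glucose DMEM with 10% heat-inactivated FBS, 2 mM L-glutamine and pen/strep. Cells were seeded at 0.5×10^5/well and exposed to 10 µM test compound for 48 h at 37 °C, 5% CO₂, then given MTT. Viability = 100(x−y)/(z−y), where x, y and z are absorbance of treated, resting and untreated cells. Mean ± SD, ≥3 experiments in triplicate.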
For orientation: Tetrazolium dyes change colour on reduction, which living cells bring about.

The target of another data set is holo-IDO1 (Homo sapiens, UniProt P14902). As to the kind of experiment: Heme detection. Type of data set: binding. As to conditions: 1 μM holo-IDO1, 120 min, 37 °C; VS9 different concentrations, epacadostat 20 μM. In a few lines:
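1 µM holo-IDO1 in 100 mM potassium phosphate (pH 7.2) with 1 mM CHAPS was incubated with varying test-compound concentrations, or 20 µM reference inhibitor, for 120 min at 37 °C. Samples were diluted 100-fold, and free heme was measured with a hemin detection kit at 570 nm. Values are relative to untreated, mean of n=3 ± SD.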

Data set [1] can be described thus: In vitro metabolic stability in rat liver S9 fraction. It is filed as in vitro ADME. Conditions: rat liver S9 with NADPH, 5 μM substrate, 37 °C. The method in brief: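 Pooled male Sprague Dawley rat liver S9 (1.5 mg/mL final protein) was used in 50 mM Tris pH 7.4 with 3.3 mM MgCl₂, 1.3 mM β-NADP, 3.3 mM glucose 6-phosphate, 0.4 U/mL G6PDH and 1% acetonitrile. Test compound was 5 µM, shaken 60 min at 37 °C. Controls lacked S9 or cofactors. Reactions were stopped with ice-cold acetonitrile and centrifuged; residual substrate was measured.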

For data set [2], the target named is recombinant form of human IDO1 (rhIDO1) (Homo sapiens, UniProt P14902). As to the kind of experiment: rhIDO1 enzymatic assay. Type of data set: biochemical. Conditions: read-out: rhIDO1 inhibition. The method in brief: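 Recombinant human IDO1 inhibitor-screening kit: 10 µM test compound in complete reaction buffer, 45 min at 37 °C. Stopped with 30% (w/v) CCl₃COOH, heated 50 °C for 15 min and centrifuged. Supernatant was mixed 1:1 with 2% p-dimethylaminobenzaldehyde in acetic acid, and kynurenine pigment read at 490 nm. The kit's positive inhibition control was included. Mean ± SEM, three experiments in triplicate.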
recombinant form of human IDO1 (rhIDO1), sequence (P14902 whole entry): as above

A further data set has as its target TDO (P1.TDO) (Homo sapiens, UniProt P48775). As to the kind of experiment: IDO1 and TDO selectivity assay, P1.TDO cells. It is filed as cell-based. As to conditions: 10 μM, 16 h. The method in brief:
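Mouse mastocytoma P815-derived P1.HTR cells, stably electroporated with a human TDO plasmid and selected in puromycin, grown in IMDM with 1 mM glutamine and penicillin/streptomycin, used at ≤10th passage. Cells incubated 16 h with 10 μM test compound; DMSO vehicle as control. Supernatant L-Kyn measured by HPLC-UV (C18 column) against a calibration curve, detection limit 0.05 μM. Triplicate.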

A short description of a further data set: MTT cell viability assay. As to conditions: human, A375 cells, Cell viability [%] @ 10 μM±SD. Type of data set: cell-based, human. The method in brief: as §1

The term inhibition denotes how much of the control response was suppressed. As usually defined, the IC50 is the concentration needed to halve the response being measured. In general, viability refers to a read-out of living cells in per cent, often relative to untreated cells. Lower therefore signals more harm to the cells.

Where “and” joins values, the source holds several entries; their conditions need not be identical. Equal entries are not always repeated.

holo-IDO1, sequence (P14902 whole entry): as above
TDO (P1.TDO), sequence (P48775 whole entry): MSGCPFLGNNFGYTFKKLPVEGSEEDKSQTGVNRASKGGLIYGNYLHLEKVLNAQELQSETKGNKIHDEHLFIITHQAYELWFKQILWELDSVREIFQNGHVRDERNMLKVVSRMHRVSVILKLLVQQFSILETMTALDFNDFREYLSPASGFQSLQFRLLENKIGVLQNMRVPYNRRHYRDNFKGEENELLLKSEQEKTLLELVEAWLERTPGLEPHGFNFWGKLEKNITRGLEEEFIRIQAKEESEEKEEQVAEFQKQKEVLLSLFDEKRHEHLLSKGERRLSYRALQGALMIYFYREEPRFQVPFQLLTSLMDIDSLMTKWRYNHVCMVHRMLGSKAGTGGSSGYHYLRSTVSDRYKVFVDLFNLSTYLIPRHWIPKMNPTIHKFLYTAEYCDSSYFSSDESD

On to “N‐((6‐(Trifluoromethyl)‐[1,2,4]triazolo[4,3‐a]pyridin‐3‐yl)methyl)‐9H‐fluorene‐4‐carboxamide [Compound 10]”, for which the “IDO cellular assay inhibition [%] @ 10 μM±SD” value on IDO1 was determined as 34±1%. In addition, the “Cell viability [%] @ 10 μM±SD” value with A375 cells is reported as 90±14.8%.
With `NS(=O)(=O)NCCNc1nonc1C(=NO)Nc1ccc(F)c(Br)c1` [epacadostat, reference compound], at holo-IDO1, the “levels of free heme after incubation with IDO1” value is recorded as “did not increase the levels of free heme”.
As to “2‐Methyl‐3‐((pyridin‐3‐ylmethyl)amino)‐N‐((6‐(trifluoromethyl)‐[1,2,4]triazolo[4,3‐a]pyridin‐3‐yl)methyl)benzamide [Compound 11]”, at IDO1, the “IDO cellular assay inhibition [%] @ 10 μM±SD” value was determined as 22±5%. Moreover, the “Cell viability [%] @ 10 μM±SD” value in the data set with A375 cells was found to be 91±12.7%.
As to `O=C(NCc1nnc2ccc(C(F)(F)F)cn12)c1cccc2cn[nH]c12` [Compound 2, N‐((6‐(Trifluoromethyl)‐[1,2,4]triazolo[4,3‐a]pyridin‐3‐yl)methyl)‐1H‐indazole‐7‐carboxamide], on holo-IDO1, the “levels of free heme after incubation with IDO1” value is on record as “did not increase the levels of free heme”. The “Residual peak area after RLS9 incubation (60 min)” value in data set [1] is reported as “higher than 99%”. The inhibition at 10 µM in data set [2] came out at 54.6 ± 3.1%. Moreover, the “IDO cellular assay inhibition [%] @ 10 μM±SD” value on IDO1 is 42±9%. Further, at IDO1 (IC50±SD [μM]), the IC50 is 2.6 µM and 2.8 µM. The “Kyn levels in P1.TDO cells” value at TDO (P1.TDO) is on record as “not able to induce a reduction of Kyn levels in P1.TDO”. Also, in the data set with A375 cells, the “Cell viability [%] @ 10 μM±SD” value was found to be 87±18.3%. Moreover, the viability at 48 h, 10 μM in the data set “MTT cell viability assay” worked out at 91 ± 9.9%.
